Furin inh – human furin inhibition | P09958 | purified furin, fluorogenic substrate cleavage | inhibition, % at 20 µM or 30 µM | 220,000 compounds, 0.061% hits; in the data active = inhibition above about 25%
FXIIa inh 1536 – blocks human coagulation factor XIIa protease activity; P00748; purified FXIIa, Boc-QGR-AMC fluorogenic substrate, 2 h; inhibition, % at 5 µM; 220,000 compounds, 0.3% hits; AID 800; in the data active = inhibition above about 40%
thrombin 1536 – thrombin (human) inhibition; inhibition, % at 5 µM; 220,000 compounds, 0.26% hits; alpha-thrombin, Boc-VPR-AMC fluorogenic substrate cleavage;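 active = inhibition at or above 40%; inactive = inhibition below 40%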
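signal = AMC fluorescence, 355/460 nm | material = human alpha-thrombin enzyme | control set = enzyme without compound as high, wells lacking enzyme as low | times = reaction at room temperature | read-out basis = percent inhibition scaled between no-compound controls and no-enzyme blanks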
FXIa inh – inhibitors of human coagulation factor XIa | P03951 | purified FXIa, Boc-Glu-Ala-Arg-AMC fluorogenic substrate | inhibition, % at 5 µM | 220,000 compounds, 0.14% hits | AID 798;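 active = inhibition of at least 40%; inactive = inhibition below 40%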;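 note: fluorescence of freed AMC excited at 355 nm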
Target sequence (P03951 19-387 limits assumed): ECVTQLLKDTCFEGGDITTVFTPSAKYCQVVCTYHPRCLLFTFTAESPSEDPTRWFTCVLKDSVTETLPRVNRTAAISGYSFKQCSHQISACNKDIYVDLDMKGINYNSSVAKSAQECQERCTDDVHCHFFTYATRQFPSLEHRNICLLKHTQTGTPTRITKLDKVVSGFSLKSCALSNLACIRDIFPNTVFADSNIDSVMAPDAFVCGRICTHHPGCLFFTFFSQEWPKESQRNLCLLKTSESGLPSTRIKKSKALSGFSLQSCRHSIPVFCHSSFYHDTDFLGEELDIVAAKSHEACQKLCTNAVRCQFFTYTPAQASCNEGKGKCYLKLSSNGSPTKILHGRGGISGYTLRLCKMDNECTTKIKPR
Target sequence (P03951 388-625 limits assumed): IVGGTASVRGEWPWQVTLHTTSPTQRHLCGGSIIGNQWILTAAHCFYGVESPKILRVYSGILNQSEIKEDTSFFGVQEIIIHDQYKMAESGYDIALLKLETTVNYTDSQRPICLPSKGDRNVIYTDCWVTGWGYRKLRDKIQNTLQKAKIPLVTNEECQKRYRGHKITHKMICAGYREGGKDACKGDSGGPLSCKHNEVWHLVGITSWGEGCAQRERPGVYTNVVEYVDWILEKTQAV
KLK5 inh – inhibitors of human kallikrein 5 | Q9Y337 | recombinant hK5, fluorogenic AMC substrate cleavage | inhibition, % at 5 µM | 210,000 compounds, 0.59% hits | AID 873;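 active = inhibition of 40% or more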
Each line names hits and unclear results; the compound was inactive in the other large screens. A selection: hits, their analogues and other compounds. The true share with any hit is near 1.1%.

CC(C)NC(=O)c1ccc(C(C)C)cc1	thrombin 1536 77.6
CN(C)S(=O)(=O)c1ccc(NC(=O)c2ccc3ncsc3c2)cc1	none
O=C(CN1C(=O)c2cccc3cccc1c23)Nc1ccc2c(c1)OCO2	none
NC(=O)N\N=C/C=C/C=C/c1ccc(F)cc1	none
CCn1c(SCC(=O)N2CCN(c3ccccc3)CC2)nnc1-c1cc2cc(Cl)ccc2o1	FXIIa inh 1536 47
Cc1nc(SCC(=O)Nc2ccc(OCc3ccccc3)cc2)n[nH]1	none (no result: KLK5 inh)
Cc1ccc(OCC(=O)N2CCN(C(=O)CCC3CCCC3)CC2)cc1	none
CCOc1ccc(-n2c(SCC(=O)Nc3cc(C)on3)nnc2-c2c[nH]c3ccccc23)cc1	FXIIa inh 1536 48
COc1cc(/C=C(/NC(=O)c2ccccc2)C(=O)N2CCN(C)CC2)c([N+](=O)[O-])cc1OC	KLK5 inh 40
Cc1cc(C)nc(SCc2ccc(F)cc2)n1	none
CCC(=O)Nc1sc2c(c1C#N)CC(C)(CC)OC2 (stereo not given)	none
COc1ccc(C2c3c(-c4cc(Cl)c(C)cc4O)n[nH]c3C(=O)N2Cc2cccnc2)cc1OC (stereo not given)	thrombin 1536 57
O=C(NCCO)/C(=C\c1ccc(Br)cc1)NC(=O)c1cccs1	none
O=C(COC(=O)CCOc1ccccc1)Nc1ccc(Cl)cn1	thrombin 1536 48
CCCCCCCCS(=O)c1sc2nc3c(cc2c1N)CCCC3 (stereo not given)	none
CC(C)NC(=O)NC(=O)COc1ccc(Br)cc1Br	none
CCc1nnc(NS(=O)(=O)c2ccc(N=CC3=C(O)CC(C)(C)CC3=O)cc2)s1	Furin inh 26 (no result: KLK5 inh)
CC1(C)CC(=O)C=C(NCCO)C1	none
N#Cc1cnn(Cc2ccc(Cl)cc2)c1N	FXIIa inh 1536 58
C=CCn1c(SCC(=O)N2CCN(c3ccccc3)CC2)nnc1-c1ccco1	none
COc1cc(C2CC(=O)N(c3ccc(C)cc3)C(=O)C2)cc(OC)c1OC	none
NC(=O)C[n+]1cccc(CNC(=O)c2ccc(OC(F)F)cc2)c1	none
COc1ccccc1NC(=O)c1sc2ncn(Cc3cccc(C)c3)c(=O)c2c1C	thrombin 1536 100, KLK5 inh 44
CCOc1cc(/C=C(/C#N)C(=O)Nc2ccc(O)cc2)cc(Br)c1O	none
O=C(O)CC(Cc1ccc(Br)cc1)C(=O)O (stereo not given)	FXIIa inh 1536 61
N#Cc1cc(C(=O)c2ccccc2O)cn(-c2ccc(Cl)cc2)c1=O	none
Cc1ccc2c(c1)CC1(CN2C)C(=O)OC2(CCCCC2)OC1=O	thrombin 1536 61
CC1CCN(C(=O)c2cc(N3C(=O)C4C5CCC(C5)C4C3=O)ccc2Cl)CC1 (stereo not given)	none
O=C(Nc1ccc(N2CCN(C(=O)c3ccco3)CC2)c(Cl)c1)c1cc2ccccc2o1	KLK5 inh 40
O=S(=O)(CCNCc1cccs1)c1ccc(Cl)cc1	KLK5 inh 50
COc1cccc(-n2c(SCC(=O)Nc3ccc4c(c3)CCC4)nc3ccccc3c2=O)c1	thrombin 1536 54, KLK5 inh 45
O=C(CSc1nnc(COc2ccccc2)n1Cc1ccco1)c1ccc(F)cc1	FXIIa inh 1536 62
CC(C)CNC(=S)NC(=O)c1ccc(Cl)cc1Cl	none
COc1ccc(CNc2nc(-c3cccnc3)nn2C(=O)c2cccs2)cc1	none
Cc1cccc(Cn2cnc3c(NS(C)(=O)=O)c(C)c(C)cc32)c1	KLK5 inh 57
CCOc1ccc(Br)cc1-c1noc(-c2cccs2)n1	KLK5 inh 48
O=C(NCCCCNC(=O)C(F)(F)F)C(F)(F)F	none
CC(=O)n1nc(-c2ccccc2)nc1NCc1ccc(F)cc1	thrombin 1536 98
Cc1nc2ccc(NC(=O)Cc3c(F)cccc3Cl)cc2s1	none
O=C(CSc1nc2ccccc2[nH]1)Nc1nc(-c2ccc(Br)cc2)cs1	none
C=CCn1c(SCC(=O)OCC)nc(C(F)(F)F)cc1=O	none
O=C(OCC(=O)N1CCCc2ccccc21)c1cnc(Cl)c(Cl)c1	none
Cc1ccc(C)n1-c1ccc(-c2nnco2)cc1	thrombin 1536 40
CCOc1ccc(CC(=O)NNC(=O)/C=C/C(=O)O)cc1	none
CCN(CC)C(=O)CSc1nc2ccccc2c(=O)n1CC	KLK5 inh 88
CC(C)CCNC(=O)NC(=O)CSc1nnc(-c2ccccc2F)n1N	KLK5 inh 75.5
COC(=O)c1cc(N2C(=O)C3C(C2=O)C2(C)C=CC3(C)O2)ccc1Cl (stereo not given)	thrombin 1536 104, KLK5 inh 44
C=CCNC(=O)/C(C#N)=C\c1cc(Cl)c(O)c(OCC)c1	thrombin 1536 48, KLK5 inh 52
COc1ccc(N2CCCn3c2nc2c3c(=O)n(Cc3ccc(C)cc3)c(=O)n2C)c(OC)c1	FXIIa inh 1536 54
Cc1ccc2c(c1)[nH]c1c(=O)n(CCC3=CCCCC3)cnc12	thrombin 1536 64
CCC(C)(C)n1c(=O)[nH]c2c(c1=O)CCC2	none
COc1ccccc1NC(=O)c1cc2ccccc2o1	none
COc1cc(N2CCCC2)c(OC)cc1/C=C(/C#N)c1ccc(F)cc1	none
CCc1cccc(NC(=O)Cc2ccc([N+](=O)[O-])cc2)c1	FXIa inh 41, KLK5 inh 52
COc1ccccc1CC(=O)NN1C(=O)c2ccccc2C1=O	FXIIa inh 1536 106, KLK5 inh 44
O=c1cnc2cc([N+](=O)[O-])ccc2[nH]1	none
CC(=O)Nc1ccc(C(=O)CSc2nccc(=O)[nH]2)cc1	none (no result: KLK5 inh)
N/C(=N/S(=O)(=O)c1ccccc1)c1cccc([N+](=O)[O-])c1	none (no result: KLK5 inh)
COC(C/C=C/[C@@H](O)COCc1ccccc1)OC	KLK5 inh 46
Cc1cc(Br)c2[nH]c3c(c2c1)CCCC3=O	FXIIa inh 1536 54
CC(C)(CC(=O)O)CC(=O)Nc1ccc(Oc2ccc(C(C)(C)C)cc2)nc1	none
C=CCn1c(SCC(=O)Nc2nc(C)cs2)nnc1C(NC(=O)c1ccccc1)C(C)C (stereo not given)	KLK5 inh 51
O=c1c2cnn(-c3ccccc3)c2nc(-c2ccco2)n1-c1ccccc1	none
Cc1nnc2c(-c3ccccc3)nc3ccccc3n12	thrombin 1536 45
COc1ccc(C2(CNC(=O)c3ccc(OCC(C)C)cc3)CCOCC2)cc1	none
Cc1c(C)n(CCC#N)c2ccccc12	FXIIa inh 1536 42.8
Cc1ccc(S(=O)(=O)NC(=O)Nc2cc(C(C)(C)C)on2)cc1	none
CCN(CC)c1ccc(/C=N/NC(=O)c2ccoc2C)c(O)c1	none
CC(C1CC2CCC1C2)N1CC(O)=C(c2nc3ccccc3[nH]2)C1=N (stereo not given)	FXIIa inh 1536 49
COC(=O)c1c(C)nn(-c2ccccc2)c1N	none
O=C(c1cccc([N+](=O)[O-])c1)n1nc(-c2ccccc2)nc1NCc1ccccc1	thrombin 1536 67
CCN(CC)C(=O)CSC1=C(C#N)C(c2cccs2)C=C(C)N1 (stereo not given)	none

Bioassay records (PubChem BioAssay)
